# Tests used:
# [1] = target: Serine/threonine-protein kinase 10 (Homo sapiens) (UniProt O94804); test: Inhibition of human recombinant LOK at 40 nM related to control ULK1
# [2] = target: T1, Phosphorylase b kinase gamma catalytic chain, liver/testis isoform (Homo sapiens) (UniProt P15735); test: Inhibition of human recombinant PHKg2 at 40 nM in presence of ATP by radiometric assay relative to control
# T1 sequence (whole entry): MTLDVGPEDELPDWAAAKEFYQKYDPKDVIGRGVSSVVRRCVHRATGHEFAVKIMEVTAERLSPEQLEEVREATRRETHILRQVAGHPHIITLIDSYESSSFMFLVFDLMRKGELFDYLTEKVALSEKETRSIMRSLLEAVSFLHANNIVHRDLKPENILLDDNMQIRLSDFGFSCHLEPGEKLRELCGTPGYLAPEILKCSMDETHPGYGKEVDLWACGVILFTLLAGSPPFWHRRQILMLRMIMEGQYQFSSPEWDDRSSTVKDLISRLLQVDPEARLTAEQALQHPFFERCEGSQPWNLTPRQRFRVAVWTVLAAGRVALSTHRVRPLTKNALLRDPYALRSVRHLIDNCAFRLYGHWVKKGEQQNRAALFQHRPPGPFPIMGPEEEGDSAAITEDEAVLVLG
# [3] = target: T2, Serine/threonine-protein kinase 3 (Homo sapiens) (UniProt Q13188); test: Inhibition of human recombinant MST2 at 40 nM related to control ULK1
# T2 sequence (whole entry): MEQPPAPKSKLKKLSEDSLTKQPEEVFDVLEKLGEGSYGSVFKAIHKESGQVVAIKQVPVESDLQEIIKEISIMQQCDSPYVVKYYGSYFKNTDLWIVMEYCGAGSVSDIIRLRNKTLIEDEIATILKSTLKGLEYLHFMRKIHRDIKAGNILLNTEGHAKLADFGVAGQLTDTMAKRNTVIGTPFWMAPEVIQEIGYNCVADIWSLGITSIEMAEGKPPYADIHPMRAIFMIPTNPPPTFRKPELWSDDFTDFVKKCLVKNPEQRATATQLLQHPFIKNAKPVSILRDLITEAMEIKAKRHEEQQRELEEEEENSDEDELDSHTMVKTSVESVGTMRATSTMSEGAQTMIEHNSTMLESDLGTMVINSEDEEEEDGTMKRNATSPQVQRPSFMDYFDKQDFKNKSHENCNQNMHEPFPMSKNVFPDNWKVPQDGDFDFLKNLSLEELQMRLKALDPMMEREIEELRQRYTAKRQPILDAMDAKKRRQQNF
# [4] = target: T3, Myotonin-protein kinase (Homo sapiens) (UniProt Q09013); test: Inhibition of human recombinant DMPK1 at 15 nM in presence of ATP by radiometric assay relative to control
# T3 sequence (whole entry): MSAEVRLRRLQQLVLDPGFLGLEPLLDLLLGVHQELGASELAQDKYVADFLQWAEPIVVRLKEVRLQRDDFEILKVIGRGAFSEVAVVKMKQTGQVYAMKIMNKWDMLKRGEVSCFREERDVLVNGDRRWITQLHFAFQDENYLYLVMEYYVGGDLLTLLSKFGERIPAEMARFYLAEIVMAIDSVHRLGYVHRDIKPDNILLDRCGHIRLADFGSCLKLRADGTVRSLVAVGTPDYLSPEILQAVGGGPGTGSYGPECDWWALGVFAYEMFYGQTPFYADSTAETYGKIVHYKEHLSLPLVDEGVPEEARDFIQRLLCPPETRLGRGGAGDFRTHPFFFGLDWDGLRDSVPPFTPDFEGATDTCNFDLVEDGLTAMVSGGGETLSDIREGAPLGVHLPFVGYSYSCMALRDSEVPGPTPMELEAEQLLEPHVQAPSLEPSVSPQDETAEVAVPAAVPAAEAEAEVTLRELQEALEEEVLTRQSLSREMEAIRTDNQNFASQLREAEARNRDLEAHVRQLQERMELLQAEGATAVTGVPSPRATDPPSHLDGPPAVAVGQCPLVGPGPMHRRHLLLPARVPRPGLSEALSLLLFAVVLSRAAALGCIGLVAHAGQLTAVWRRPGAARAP
# [5] = target: T4, Serine/threonine-protein kinase D3 (Homo sapiens) (UniProt O94806); test: Inhibition of human recombinant PKD3 at 15 nM in presence of ATP by radiometric assay relative to control
# T4 sequence (whole entry): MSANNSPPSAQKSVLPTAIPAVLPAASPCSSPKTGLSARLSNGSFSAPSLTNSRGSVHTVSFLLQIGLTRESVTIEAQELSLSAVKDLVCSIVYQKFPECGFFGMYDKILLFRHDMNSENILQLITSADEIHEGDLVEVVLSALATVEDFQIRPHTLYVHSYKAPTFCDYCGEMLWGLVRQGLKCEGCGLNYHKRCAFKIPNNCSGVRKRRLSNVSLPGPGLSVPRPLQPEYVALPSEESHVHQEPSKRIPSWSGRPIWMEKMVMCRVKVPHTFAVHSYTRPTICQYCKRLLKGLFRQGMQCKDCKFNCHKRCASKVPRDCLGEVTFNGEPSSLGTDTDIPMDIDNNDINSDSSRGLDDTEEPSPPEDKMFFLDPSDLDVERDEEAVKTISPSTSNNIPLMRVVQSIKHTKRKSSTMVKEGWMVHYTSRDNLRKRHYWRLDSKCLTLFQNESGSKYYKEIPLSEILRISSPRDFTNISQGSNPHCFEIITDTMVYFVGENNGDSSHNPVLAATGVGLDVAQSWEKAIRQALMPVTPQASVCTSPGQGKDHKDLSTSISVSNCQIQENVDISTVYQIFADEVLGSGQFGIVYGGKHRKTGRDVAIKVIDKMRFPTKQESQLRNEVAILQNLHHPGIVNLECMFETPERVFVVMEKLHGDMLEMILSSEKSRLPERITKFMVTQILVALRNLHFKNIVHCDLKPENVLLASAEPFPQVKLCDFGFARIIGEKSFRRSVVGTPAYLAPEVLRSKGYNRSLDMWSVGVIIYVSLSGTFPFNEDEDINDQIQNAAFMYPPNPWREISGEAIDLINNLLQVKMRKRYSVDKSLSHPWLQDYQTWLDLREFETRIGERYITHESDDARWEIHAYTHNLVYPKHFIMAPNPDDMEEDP
# [6] = target: Calcium/calmodulin-dependent protein kinase type 1D (Homo sapiens) (UniProt Q8IU85); test: Inhibition of human recombinant CaMK1d at 500 nM in presence of ATP by radiometric assay relative to control
# [7] = target: Mitogen-activated protein kinase 14 (Homo sapiens) (UniProt Q16539); test: Inhibition of human recombinant p38alpha at 500 nM related to control ULK1
# [8] = target: Protein-tyrosine kinase 6 (Homo sapiens) (UniProt Q13882); test: Inhibition of human recombinant BRK at 500 nM in presence of ATP by radiometric assay relative to control
# In short: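 Part of a radiometric in vitro activity panel of 327 recombinant human kinases. Each kinase was tested in duplicate at one inhibitor concentration. Activity remaining was expressed as a percentage of the vehicle control, and percent inhibition was taken as 100 minus that value.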
# Chain of Mitogen-activated protein kinase 14 (Homo sapiens) (Q16539 whole entry): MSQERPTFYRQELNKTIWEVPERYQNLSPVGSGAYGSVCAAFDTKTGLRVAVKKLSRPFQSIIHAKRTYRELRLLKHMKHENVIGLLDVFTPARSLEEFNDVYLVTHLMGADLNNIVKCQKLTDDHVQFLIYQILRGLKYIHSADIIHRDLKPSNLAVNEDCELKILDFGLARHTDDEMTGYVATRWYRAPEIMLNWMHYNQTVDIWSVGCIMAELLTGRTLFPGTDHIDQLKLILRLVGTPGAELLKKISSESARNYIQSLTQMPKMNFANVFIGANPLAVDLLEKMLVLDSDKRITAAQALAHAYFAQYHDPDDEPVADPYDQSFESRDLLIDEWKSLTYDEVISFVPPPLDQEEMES
# Chain of Serine/threonine-protein kinase 10 (Homo sapiens) (O94804 whole entry, looked up, canonical isoform): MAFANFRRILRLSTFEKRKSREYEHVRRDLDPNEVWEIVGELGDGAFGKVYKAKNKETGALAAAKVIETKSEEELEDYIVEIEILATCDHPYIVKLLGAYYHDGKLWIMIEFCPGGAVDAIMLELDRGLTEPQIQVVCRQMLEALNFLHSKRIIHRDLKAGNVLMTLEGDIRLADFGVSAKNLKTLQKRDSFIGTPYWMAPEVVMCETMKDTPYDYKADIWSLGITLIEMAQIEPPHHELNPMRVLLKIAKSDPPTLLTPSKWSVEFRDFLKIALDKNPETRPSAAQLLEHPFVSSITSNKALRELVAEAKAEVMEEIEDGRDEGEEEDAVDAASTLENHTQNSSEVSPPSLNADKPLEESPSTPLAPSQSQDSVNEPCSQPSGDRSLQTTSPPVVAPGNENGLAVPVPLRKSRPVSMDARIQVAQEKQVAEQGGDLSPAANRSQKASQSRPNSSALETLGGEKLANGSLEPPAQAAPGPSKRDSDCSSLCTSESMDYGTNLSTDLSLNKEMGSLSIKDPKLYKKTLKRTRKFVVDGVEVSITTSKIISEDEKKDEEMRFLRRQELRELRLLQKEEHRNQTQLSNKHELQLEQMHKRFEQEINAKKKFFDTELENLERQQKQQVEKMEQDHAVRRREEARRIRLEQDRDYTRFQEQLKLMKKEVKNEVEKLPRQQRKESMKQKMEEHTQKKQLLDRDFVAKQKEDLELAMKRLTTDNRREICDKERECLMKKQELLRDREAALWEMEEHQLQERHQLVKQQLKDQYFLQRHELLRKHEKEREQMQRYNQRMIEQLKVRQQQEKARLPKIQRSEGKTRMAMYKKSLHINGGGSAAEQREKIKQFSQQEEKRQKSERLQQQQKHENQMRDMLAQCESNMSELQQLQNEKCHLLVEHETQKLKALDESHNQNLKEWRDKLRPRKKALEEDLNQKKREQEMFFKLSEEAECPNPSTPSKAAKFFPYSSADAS
# Chain of Protein-tyrosine kinase 6 (Homo sapiens) (Q13882 whole entry, looked up): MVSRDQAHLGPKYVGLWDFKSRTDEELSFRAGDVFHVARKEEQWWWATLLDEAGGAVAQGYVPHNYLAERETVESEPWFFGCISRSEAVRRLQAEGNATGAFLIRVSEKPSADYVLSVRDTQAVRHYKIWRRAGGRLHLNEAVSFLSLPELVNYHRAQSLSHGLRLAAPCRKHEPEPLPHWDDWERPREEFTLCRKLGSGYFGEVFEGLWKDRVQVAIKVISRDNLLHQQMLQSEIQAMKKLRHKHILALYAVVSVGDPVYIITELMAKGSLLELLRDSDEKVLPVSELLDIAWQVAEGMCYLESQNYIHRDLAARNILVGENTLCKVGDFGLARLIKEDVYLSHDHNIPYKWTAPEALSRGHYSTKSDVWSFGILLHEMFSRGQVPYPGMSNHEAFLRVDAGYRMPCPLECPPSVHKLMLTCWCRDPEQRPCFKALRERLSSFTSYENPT
# Chain of Calcium/calmodulin-dependent protein kinase type 1D (Homo sapiens) (Q8IU85 whole entry, looked up): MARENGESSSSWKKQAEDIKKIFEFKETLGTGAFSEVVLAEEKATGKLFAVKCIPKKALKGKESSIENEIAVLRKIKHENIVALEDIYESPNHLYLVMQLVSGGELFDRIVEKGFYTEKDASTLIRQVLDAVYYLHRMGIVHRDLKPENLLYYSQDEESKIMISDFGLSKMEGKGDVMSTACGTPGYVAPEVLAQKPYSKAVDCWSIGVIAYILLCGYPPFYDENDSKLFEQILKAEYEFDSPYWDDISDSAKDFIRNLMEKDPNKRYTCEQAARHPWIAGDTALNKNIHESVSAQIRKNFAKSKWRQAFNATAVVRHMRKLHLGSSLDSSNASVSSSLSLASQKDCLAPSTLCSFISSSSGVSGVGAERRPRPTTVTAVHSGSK
smiles,measurement,setting,value
O=C(N[C@@H](C1CC1)C(F)(F)F)c1cc(-c2cnn3cc(-c4ccc(F)cc4)cnc23)cs1,fold change (FC),[1],0
same,inhibition,[2],0%
same,fold change (FC),[3],0
CC(C)[C@H](NC(=O)c1cc(-c2cnn3cc(-c4ccc(OCCN5CCCCC5)cc4)cnc23)cs1)C(F)(F)F,inhibition,[4],0%
same,inhibition,[5],7%
CNC(=O)c1ccccc1Oc1nc(Nc2cc(OC)c(OC)c(OC)c2)ncc1Br,inhibition,[6],5%
same,fold change (FC),[7],0.07
same,inhibition,[8],2%
